Source: ChEMBL document CHEMBL4513216, “Probing the Open Global Health Chemical Diversity Library for Multistage-Active Starting Points for Next-Generation Antimalarials” (ACS Infect Dis, 2020)

Experiment: Toxicity liver stage against HepG2, at 10uM
Assay type: cell-based
Design: test concentration 10 uM, cell line HepG2-A16-CD81EGFP
Settings: human, HepG2-A16-CD81EGFP cells; read-out: INHIBITION
Method in brief: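 Uninfected HepG2-A16-CD81EGFP cells, 3 × 10^3 per well, 1536-well, plated on prespotted compound at 10 μM final, parasite-free screening media added to match infected plates; puromycin 10 μM positive, DMSO 0.5% negative; run in parallel with 48 h PbLuc assay at 37 °C, 5% CO2; viability by CellTiter-Glo luminescence, normalized to controls.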

COCCCNC(=O)NCc1ccc(C)cc1
cytotoxicity at 10 µM: 3.37%

Cc1nc(COC[C@H]2CCC[C@]23CN(C2CCOC2)CCO3)cs1 (some centres not stated)
cytotoxicity at 10 µM: -79.5%

CCOc1cc(=O)n2c(c1C(=O)OCc1ccc(C)cc1)CCCC2
cytotoxicity at 10 µM: 3.11%

CC(=O)N1[C@H](Cn2cncn2)C[C@@H]2CN(Cc3ccncc3)CC[C@@H]21
cytotoxicity at 10 µM: 2.24%

Cc1nc(CCN)cc(N2CCCN(C(=O)c3ccco3)CC2)n1
cytotoxicity at 10 µM: 1.24%

CC(C)Cc1cc(C(=O)NCC2CCCN(c3ccccn3)C2)on1 (configuration not stated)
cytotoxicity at 10 µM: 0.101%

COCCNC(=O)N1CCCC1COc1ccccc1 (configuration not stated)
cytotoxicity at 10 µM: 2.04%

COCC(=O)N1CCCCC1c1ccnc(Nc2cnccn2)n1 (configuration not stated)
cytotoxicity at 10 µM: -24.1%

Cc1noc([C@H]2CC[C@@H]3[C@@H](CCN3c3ncccn3)O2)n1
cytotoxicity at 10 µM: 3.06%

COCCc1noc(CNC(C)(CO)C2CCCCC2)n1 (configuration not stated)
cytotoxicity at 10 µM: 7.88%

c1ccc(CN2CC[C@]3(C[C@@H](Oc4ccccn4)CO3)C2)nc1
cytotoxicity at 10 µM: -1.88%

CCC(=O)N1CCCCC1c1nc(O)c2c(n1)CN(S(C)(=O)=O)CC2 (configuration not stated)
cytotoxicity at 10 µM: 5%

CCOc1ccc(CN(CCOC)c2nc(C)nc3oc(C)nc23)cc1
cytotoxicity at 10 µM: -30.2%

c1ccc(CCCN2CCN(c3ccc4nncn4n3)CC2)cc1
cytotoxicity at 10 µM: 4.2%

Cc1cc2cc(C(=O)N3CC[C@H](O)[C@]4(CCCO4)C3)ccc2o1
cytotoxicity at 10 µM: 1.01%

NCCNS(=O)(=O)Cc1ccc(Br)cc1
cytotoxicity at 10 µM: 19.4%

O=C1NCc2ccc(NC(=O)C3CCCN3c3nccs3)cc21 (configuration not stated)
cytotoxicity at 10 µM: -6.02%

O=C(Cc1cccc(O)c1)NCCCNC(=O)c1cccc(F)c1
cytotoxicity at 10 µM: 1.65%

O=C(c1cccnc1)N1C[C@H]2CC[C@@H](C1)N(Cc1ncc[nH]1)C2
cytotoxicity at 10 µM: -13.2%

O=C1[C@@H]2CN(c3ncnc4sccc34)C[C@]2(C(=O)O)CN1CC1CC1
cytotoxicity at 10 µM: 0.977%

O=C(N1CCCO1)[C@@]12CCO[C@@H]1CCN(Cc1ccsc1)C2
cytotoxicity at 10 µM: 1.73%

O=C(NCc1cccnc1OCC(F)(F)F)N1CCOCC1
cytotoxicity at 10 µM: -43.4%

CCN(CC)CCCC(C)NC(=O)c1cccnc1-n1cccn1 (configuration not stated)
cytotoxicity at 10 µM: -0.595%

O=C(c1ccco1)N1CCCC1C1CCN(Cc2ccccc2)CC1 (configuration not stated)
cytotoxicity at 10 µM: 0.821%

Cn1ccc(C(=O)N2C[C@H]3CCC[C@@]3(COCc3cccnc3)C2)n1
cytotoxicity at 10 µM: 6.87%

COC(=O)CCC(=O)NC1CCCc2cc(OC(F)F)ccc21 (configuration not stated)
cytotoxicity at 10 µM: -4.52%

CCn1ccnc1CN1CCN(CCOc2ccc(C#N)cc2)CC1
cytotoxicity at 10 µM: -3.75%

CS(=O)(=O)Cc1ccc(C(=O)NC2CCc3nccn3C2)o1 (configuration not stated)
cytotoxicity at 10 µM: -8.77%

COC(=O)C(c1cc(F)ccc1F)N(C)C(=O)c1cnccn1 (configuration not stated)
cytotoxicity at 10 µM: 6.43%

Clc1cncc(NCc2cccc(COC3CCOCC3)c2)n1
cytotoxicity at 10 µM: 14.6%

Cc1ccccc1C(C)(C)CNC(=O)CCSc1nnnn1C
cytotoxicity at 10 µM: 6.51%

O=C(NCC(F)(F)F)C(c1cccnc1)N1CCCC1 (configuration not stated)
cytotoxicity at 10 µM: 2.26%

Cc1cc(C2CCCN(Cc3ncc(C)o3)C2)n[nH]1 (configuration not stated)
cytotoxicity at 10 µM: 4.63%

Cc1cc(CN2CCN(c3nn4cc(C)nc4s3)CC2)on1
cytotoxicity at 10 µM: 6.4%

O=C(CNc1cc2c(cc1Cl)OCCO2)NCC(F)(F)F
cytotoxicity at 10 µM: 0.49%

CS(=O)(=O)C1CCN(S(=O)(=O)Cc2cccc(F)c2)CC1
cytotoxicity at 10 µM: -19.1%

O=C(NC1CC(F)(F)C1)[C@]12COC[C@H]1CN(Cc1cccnc1)C2
cytotoxicity at 10 µM: -109%

Cc1cccc(CN2C(=O)C[C@H]3[C@@H]2CCN3CC2CC2)n1
cytotoxicity at 10 µM: 6.59%

CN(C)c1nccc(C2CCCCN2Cc2cnn3cccnc23)n1 (configuration not stated)
cytotoxicity at 10 µM: 10.5%

COc1cc(F)ccc1N1CCN(Cc2nnc(C3CC3)o2)CC1
cytotoxicity at 10 µM: 14.8%

CC(C)(C)c1ncc(C(=O)NCCNS(C)(=O)=O)s1
cytotoxicity at 10 µM: -6.14%

Cc1ccc2c(c1)OC(C)CN2C(=O)CCc1cccnc1 (configuration not stated)
cytotoxicity at 10 µM: -52.8%

CCn1cnnc1C1CCN(C(=O)c2ccccc2F)CC1
cytotoxicity at 10 µM: -5.13%

CCn1nccc1CNC(=O)CCC1CCCC1
cytotoxicity at 10 µM: 11.4%

CCN(CC)C(=O)c1nc2c(s1)CCN(C(=O)Nc1ccccc1)CC2
cytotoxicity at 10 µM: 12%

Cc1ccccc1NC(=O)CNC(C)COc1ccccc1 (configuration not stated)
cytotoxicity at 10 µM: -0.264%

CCN(CC)CC1CN(Cc2ccc(C)s2)Cc2nccn2C1 (configuration not stated)
cytotoxicity at 10 µM: 2.32%

COCc1noc(CN2CCC3(CC2)[C@H](O)C[C@@H]3OC)n1
cytotoxicity at 10 µM: 0.0851%

COCCN(CCOC)C(=O)c1ccn(-c2ccccc2Cl)n1
cytotoxicity at 10 µM: -1.59%

Cc1ccc(CN2Cc3nnn(C)c3C(COCC3CC3)C2)o1 (configuration not stated)
cytotoxicity at 10 µM: -4.7%

CCc1cc(=O)[nH]c2nnc(SCC(=O)NC)n12
cytotoxicity at 10 µM: -4.06%

CC(C)c1noc(-c2ccc(-n3cnc(C(=O)O)c3)nc2)n1
cytotoxicity at 10 µM: -2.06%

COc1ncccc1CNc1snc(Cl)c1C#N
cytotoxicity at 10 µM: 10.2%

COc1ccc(OCC(=O)NS(=O)(=O)c2ccc(Cl)s2)cc1
cytotoxicity at 10 µM: 14.1%

NS(=O)(=O)CCNC(=O)c1ccc(OCc2ccccc2)nc1
cytotoxicity at 10 µM: 6.85%

CN1CCOC(CNCc2ccccc2OCc2ccccn2)C1 (configuration not stated)
cytotoxicity at 10 µM: -9.39%

O=C1CCCN1Cc1nc(-c2ccsc2)no1
cytotoxicity at 10 µM: -5.41%

COc1cccc(-c2cc(C3=NC(=CN4CCN(C)CC4)NO3)[nH]n2)c1
cytotoxicity at 10 µM: -7.54%

O=C(c1ccc(OCC2CC2)nc1)N1CCCC(n2ccnc2)C1 (configuration not stated)
cytotoxicity at 10 µM: -9.16%

Cc1cc(C)n(CC2CCCN2Cc2ncc(C(C)(C)C)o2)n1 (configuration not stated)
cytotoxicity at 10 µM: -1.64%

O=C(CN1CCOC(Cn2cccn2)C1)NCc1ccco1 (configuration not stated)
cytotoxicity at 10 µM: -14.6%

CN(Cc1nccn1CC(F)(F)F)C(=O)c1cccc(C#N)c1
cytotoxicity at 10 µM: 5.4%

CC(=O)Nc1ccc(CCC2(NC(=O)C3CCCO3)CCCCC2)cn1 (configuration not stated)
cytotoxicity at 10 µM: 1.6%

CCOC(CC)C(=O)NCCC(=O)N1CCN(c2ccccn2)CC1 (configuration not stated)
cytotoxicity at 10 µM: -7.4%

c1ccc(C(CNc2ncccn2)N2CCOCC2)nc1 (configuration not stated)
cytotoxicity at 10 µM: -47.5%

CC(Cn1ccnc1)NC(=O)C1(c2cccc(Cl)c2)CC1 (configuration not stated)
cytotoxicity at 10 µM: -19.3%

CN(CC1Cc2ccccc2CN1C)c1nc(N)nc2c1CCNCC2 (configuration not stated)
cytotoxicity at 10 µM: 0.0642%

CC(NC(=O)Nc1ccccc1CN1CCOCC1)c1nccs1 (configuration not stated)
cytotoxicity at 10 µM: 2.1%

O=C(CCn1ccnc1)N1CCCC(n2cncn2)C1 (configuration not stated)
cytotoxicity at 10 µM: 0.0383%

Cn1cc(C2CCCN2C(=O)c2ccc(OCC3CC3)nc2)cn1 (configuration not stated)
cytotoxicity at 10 µM: -7.77%

CN(C)CC1(O)CCCN(C(=O)Cn2nc3ccccc3n2)CC1 (configuration not stated)
cytotoxicity at 10 µM: -8.14%

O=C(CN1CC(c2ccccc2)CC1=O)N1CCC(c2ncc[nH]2)CC1 (configuration not stated)
cytotoxicity at 10 µM: -0.234%

COc1ncccc1CNC(=O)N(Cc1ccccc1F)C1CC1
cytotoxicity at 10 µM: 2.99%

CN(C)C(c1ccccn1)C1CCC(CNC(=O)C2CC2)CC1 (configuration not stated)
cytotoxicity at 10 µM: 6.6%

CN1CCN(C(C)(C)CNC(=O)C2CCCN2S(C)(=O)=O)CC1 (configuration not stated)
cytotoxicity at 10 µM: 7.45%

COc1coc(CN2CCCC(CCc3ccccc3C)C2)cc1=O (configuration not stated)
cytotoxicity at 10 µM: -0.931%

COc1ccc(C(=O)C2CCCN(c3cc(N)ncn3)C2)c(C)c1 (configuration not stated)
cytotoxicity at 10 µM: 5.31%

NC(=O)CSc1ccccc1NC(=O)CC1C=CCC1 (configuration not stated)
cytotoxicity at 10 µM: -131%

Cn1ccc(C(=O)Nc2cc(F)ccc2OCC2CCCO2)cc1=O (configuration not stated)
cytotoxicity at 10 µM: -1.59%

Cc1nn(C)c(Cl)c1C(=O)NCC(c1ccsc1)N(C)C (configuration not stated)
cytotoxicity at 10 µM: -10%

CC(C)c1ccc(C(N)c2cccs2)cc1 (configuration not stated)
cytotoxicity at 10 µM: 15.4%

Cc1cc(CNC(=O)NC(C)c2ccc(N3CCOCC3)cc2)no1 (configuration not stated)
cytotoxicity at 10 µM: -17.4%

CC(O)CN1CCc2onc(-c3ccccc3F)c2C1 (configuration not stated)
cytotoxicity at 10 µM: 0.963%

Oc1cc(CN2CCCCC2c2cccnc2)nc2c(F)cccc12 (configuration not stated)
cytotoxicity at 10 µM: -6.88%

COc1cccc(COCC(=O)N2CCCC(n3cccn3)C2)c1 (configuration not stated)
cytotoxicity at 10 µM: -0.363%

CCn1ccc(C(=O)N2CCCC2(C)c2nc(C)cc(N(C)C)n2)n1 (configuration not stated)
cytotoxicity at 10 µM: -7.56%

CCc1nc(CN2CCCC(N(C)Cc3nc(C)c(C)o3)C2)no1 (configuration not stated)
cytotoxicity at 10 µM: -16.5%

CN(C)C(=O)CCCNC(=O)C(c1cccc(F)c1)N(C)C (configuration not stated)
cytotoxicity at 10 µM: -25.3%

CC(C)(C)C(=O)N1CCC2(CNS(=O)(=O)c3cnccc3O2)C1 (configuration not stated)
cytotoxicity at 10 µM: 10.2%

Cc1noc(C2CCC3(CCN(C(=O)c4ncccn4)CC3)O2)n1 (configuration not stated)
cytotoxicity at 10 µM: 4.09%

CCn1ncc(C(=O)NCCc2nc(-c3ccncc3)n[nH]2)c1C
cytotoxicity at 10 µM: 6.87%

CCCc1nnsc1C(=O)NCC1CCN(c2ccccn2)CC1
cytotoxicity at 10 µM: -16.7%

COc1cc(F)ccc1C(C(=O)O)N(C)CCN1CCOCC1 (configuration not stated)
cytotoxicity at 10 µM: -12.9%

CN(Cc1csc(-c2cccs2)n1)C(=O)CCn1ccccc1=O
cytotoxicity at 10 µM: 22.7%

CC(C)(C)c1n[nH]cc1CNC1CCC(C(F)(F)F)CC1 (configuration not stated)
cytotoxicity at 10 µM: 4.25%

O=C(Nc1ccccc1Cn1cccn1)N1CCC(N2CCCC2)C1 (configuration not stated)
cytotoxicity at 10 µM: 2.06%

CCc1nc(CC2CN(c3ncnc4sc(C)c(C)c34)CCO2)no1 (configuration not stated)
cytotoxicity at 10 µM: 11.9%

COCC(O)CN(C)c1ccnc2cc(F)ccc12 (configuration not stated)
cytotoxicity at 10 µM: -2.63%

O=C(c1ccoc1)N1CCC2(C1)CN(c1ncccn1)C2
cytotoxicity at 10 µM: -5.55%

CC(C)(CNC(=O)C1CCCN(C(N)=O)C1)c1cccc(Cl)c1 (configuration not stated)
cytotoxicity at 10 µM: 1.75%

Cc1csc(C2CCCCN2C(=O)CCn2cncn2)n1 (configuration not stated)
cytotoxicity at 10 µM: -6.32%

CN1Cc2ccccc2CC2(CCN(CCO)CC2)C1=O
cytotoxicity at 10 µM: -6.58%

CC(=O)N1CCc2ccccc2C1CC(=O)NCc1nnc(C)o1 (configuration not stated)
cytotoxicity at 10 µM: 5.8%

O=C(CCc1cccnc1)N1CCC2(CCN(CC3CCCC3)C2)C1 (configuration not stated)
cytotoxicity at 10 µM: 3.82%

CCN(CC)S(=O)(=O)c1ccc(CNC(=O)N2CCCCCC2)cc1
cytotoxicity at 10 µM: -2.9%

COc1ncccc1C(=O)Nc1nc2c(s1)CN(S(=O)(=O)C1CC1)CC2
cytotoxicity at 10 µM: -9.04%

CC(=O)N(Cc1ncc(C)o1)C1CCN(Cc2ccccc2C#N)C1 (configuration not stated)
cytotoxicity at 10 µM: -15.5%

CN(C)C(=O)Cn1cc(C(=O)N2CCCc3cccc(F)c32)nn1
cytotoxicity at 10 µM: 1.81%

O=C(c1cnco1)N1C[C@@H]2CC[C@H](Oc3ccccc3F)[C@@H]2C1
cytotoxicity at 10 µM: 5.22%

COc1cccc(C2CCN(c3ccc4cc[nH]c4n3)C2)c1OC (configuration not stated)
cytotoxicity at 10 µM: 50.2%

CN1C(=O)CC(c2cnn(C)c2)C12CCN(CC1CCOCC1)CC2 (configuration not stated)
cytotoxicity at 10 µM: -3.19%

COCC(=O)NC(C)c1cccc(Br)c1 (configuration not stated)
cytotoxicity at 10 µM: -8.13%
